Screens deposited in PubChem BioAssay by several laboratories.
A selection: hits, their analogues and other compounds. The true share with any hit is near 2.1%.
STEP inh – inhibitors of human striatal-enriched phosphatase STEP; P54829; recombinant STEP, OMFP fluorogenic substrate, fluorescence; inhibition, % at 20 µM; 360,000 tested, 0.25% active;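 active = inhibition at 20 µM, scaled per plate between control wells, above about 37%, limit read from the data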;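 note: 0% = DMSO with enzyme and substrate and 100% = substrate only without enzyme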
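Also added – OMFP at 25 µM · Test system – STEP tyrosine phosphatase · Technique – FITC-channel fluorescence of OMFP product · Schedule – 20 min at room temperature, dark · Evaluation – control-normalized % inhibition with plate pattern correction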
DNMT1 inh – DNMT1 (human) enzyme inhibition. 360,000 tested, 0.83% active. P26358. AID 588458. inhibition (reported as % activation of signal), % at 10 µM. DNMT1 molecular beacon, Hinp1I cleavage, fluorescence; in the data active = inhibition above about 50%
Scp-1 inhibitor – inhibitors of human Scp-1 phosphatase | Recombinant Scp1, phosphopeptide, malachite green phosphate absorbance | inhibition, % at 20 µM | 340,000 tested, 0.88% active | AID 493091;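 active = inhibition above about 50% at 20 µM, limit read from the data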;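 note: plate controls were DMSO wells with enzyme for no effect and wells lacking enzyme for full effect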
Target sequence (Q9GZU7 76-261 limits assumed): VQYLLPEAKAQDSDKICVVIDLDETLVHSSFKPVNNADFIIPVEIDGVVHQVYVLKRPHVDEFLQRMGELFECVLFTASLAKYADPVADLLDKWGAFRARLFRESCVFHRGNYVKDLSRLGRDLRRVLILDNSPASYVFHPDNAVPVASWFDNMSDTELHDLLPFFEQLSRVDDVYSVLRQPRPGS
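assay system = SCP-1 phosphatase catalytic domain, residues 76-261 | buffer or medium = 50 mM Tris acetate pH 5.5, 0.005% Tween-20, 10 mM MgCl2 | incubation = enzyme reaction 45 min at room temperature, colour 5 min, stabilisation 30 min | signal = Phosphate-binding colour reagent, absorbance read at 630 nm | measure = % inhibition at 20 µM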
SUMO1 PPI mod – modulators of human SUMO1-mediated protein-protein interactions; P63165; 360,000 tested, 0.33% active; SUMO1 binding to a labelled peptide, TR-FRET, 1 h; inhibition, % at 20 µM; in the data active = inhibition above about 37%
Target sequence (P63165 whole entry, looked up): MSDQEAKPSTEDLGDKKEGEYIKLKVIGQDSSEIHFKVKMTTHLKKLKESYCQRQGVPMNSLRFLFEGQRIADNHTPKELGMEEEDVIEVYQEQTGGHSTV
LMPTP block – blocks human LMPTP phosphatase | recombinant LMPTP-A, OMFP fluorogenic substrate, fluorescence intensity | P24666 | 360,000 tested, 0.22% active | inhibition, % at 20 µM;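 active = compounds that cut the enzyme signal by at least half of the control window in the single-dose screen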;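 note: plate controls were DMSO wells with enzyme plus substrate for no effect and substrate without enzyme for full effect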
Target sequence (P24666 whole entry, looked up): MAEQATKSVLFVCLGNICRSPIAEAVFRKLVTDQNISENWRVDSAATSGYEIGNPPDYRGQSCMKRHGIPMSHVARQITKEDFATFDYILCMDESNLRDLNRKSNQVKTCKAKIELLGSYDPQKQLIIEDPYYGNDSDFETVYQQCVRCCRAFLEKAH
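Assay system: LMPTP-A enzyme. Input: 0.625 nM LMPTP-A final. Probe or stimulus: 400 µM OMFP. Compound dosing: single 20 µM dose. Schedule: 50 min dark incubation at room temperature. Detection: fluorescence intensity of OMFP turnover product. Read-out: percent inhibition versus substrate-only and uninhibited controls. Benchmarks: no-enzyme low control, uninhibited high control.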
GRK2 aptamer HTS – human GRK2 inhibition via aptamer displacement; bead flow cytometry, FAM-aptamer displacement from GRK2; inhibition of aptamer binding, % at 10 µM; 330,000 tested, 0.59% active; AID 488847;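 active = inhibition of aptamer binding above 40%, roughly 3 SD of noise, on plates passing a quality check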;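 note: median bead fluorescence of bound FAM aptamer so fluorescent compounds give negative values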
An asterisk follows results filed as active; . = not tested or not shown; + = active, no number.

SMILES	STEP inh	DNMT1 inh	Scp-1 inhibitor	SUMO1 PPI mod	LMPTP block	GRK2 aptamer HTS
COc1ccc(CC(=O)Nc2cccc(-c3ccc4nnc(C)n4n3)c2)cc1OC	3	-5	-18	-24	-1	0
CC(C)C[C@@H](CNCC(=O)[C@H](CC(=O)O)NC(=O)c1[nH]cnc1C(=O)N[C@H](CN)CC(C)C)NC(=O)c1nc[nH]c1C(=O)N[C@@H](Cc1ccccc1)C(=O)O	-1	7	-2	48*	-2	.
COc1cccc(CNC(=O)Cn2ccc3cc(S(=O)(=O)N4CCC(C)CC4)ccc32)c1	0	-3	-10	-1	3	0
CN(C)C(=S)Oc1ccccc1C1SCCS1	3	0	.	3	0	.
CCC(CO)Oc1cc(NC(=O)c2ccc(F)cc2)c2ncn(C(C)C)c2c1 (stereo not given)	-2	0	-3	1	0	0
O=C(NNC(=O)c1ccccc1F)c1ccc2nc[nH]c2c1	-3	1	11	4	1	0
O=C(c1cnc(Cc2c[nH]c3ccccc23)c(I)c1)N1CCN(Cc2ccccc2)CC1	-2	-18	.	0	3	.
Cc1ccc(N2C(=O)c3cccc4c(N)ccc(c34)C2=O)c2cccnc12	-23	48	67*	-13	40	0
O=c1c2c([N+](=O)[O-])cc([N+](=O)[O-])cc2sn1-c1ccc(Br)cc1	0	-15	94*	-18	-1	0
CCC(=O)c1ccc(OCC(=O)Nc2nc(-c3cccnc3)cs2)cc1	12	41	39	46*	4	0
COc1ccc(CN([C@H](CO)CC(C)C)S(=O)(=O)N(Cc2ccccc2)[C@H](CO)CC(C)C)cc1	-3	-20	0	4	2	0
Nc1nc2ccc(Cl)cc2cc1C(=O)NCCCN1CCOCC1	.	.	.	1	-4	.
Clc1ccc(N=c2ssnc2Cl)nc1	31	-6	-11	21	79*	1
COc1cc(/C=C2/C(=O)NN(c3ccc(Cl)cc3)C2=O)cc(Br)c1O	83*	48	35	75*	65*	7
C[C@H](CO)N1C[C@H](C)[C@@H](CN(C)Cc2ccncc2)Oc2c(NS(=O)(=O)c3cccs3)cccc2C1=O	-1	0	-11	2	-1	2
CCCN(CCC)CCNC(=S)Nc1ccc2nc3n(c(=O)c2c1)CCCCC3	8	-2	-1	5	-1	3
O=C(NCCc1ccccc1)c1ccc2nc(-c3ccco3)c(-c3ccco3)nc2c1	6	105*	77*	27	59*	1
CCn1cc(C(=O)O)c(=O)c2cc(F)c(N3CCN(C(=S)NC(=O)c4ccccc4C)CC3)cc21	4	0	-16	11	64*	3
CC1CCN(C(=S)NC(=O)c2ccc(C(C)(C)C)cc2)CC1	5	0	-5	45*	1	.
COc1ccc2c(c1)c(=O)oc1cc(OCC(=O)N3CCCC(C)C3)ccc12 (stereo not given)	9	13	33	8	4	5
COC(=O)c1ccccc1NC1=C/C(=N\S(=O)(=O)c2ccc(C(=O)O)cc2)c2ccccc2C1=O	25	81*	12	103*	2	3
N#Cc1ccc(CSc2nnc(NC(=O)c3ccc4ncsc4c3)s2)cc1	0	3	5	40*	8	5
O=C(CNS(=O)(=O)c1ccc2ccccc2c1)OCc1csc(-c2ccccc2)n1	3	1	-7	-1	5	100*
CC[C@]12C(=O)N(C)C[C@H]([C@@H]3C(=O)N(C)C(=O)[C@@H]31)N2C(=O)c1ccc(F)cc1	3	-4	-5	4	-2	.
Cc1cc(C)n(Cc2ccc(C(=O)N/N=C/c3ccc(-c4ccc([N+](=O)[O-])cc4)o3)o2)n1	99*	98*	102*	104*	97*	14
SMILES	STEP inh	DNMT1 inh	Scp-1 inhibitor	SUMO1 PPI mod	LMPTP block	GRK2 aptamer HTS
O=S(=O)(c1ccc2c(c1)CCCC2)N1CCNCC1	0	7	7	0	-1	5
CCCN1CCc2c(sc(NC(=O)CCS(=O)(=O)c3ccccc3)c2C(N)=O)C1	-1	0	-7	-1	-1	1
CC(=O)Nc1ccc(S(=O)(=O)NCc2nc(-c3ccccc3C)no2)cc1	1	-2	1	2	0	5
Cn1nc(C(=O)N2CCN(c3ccccn3)CC2)c2ccccc2c1=O	-1	1	-1	3	1	10
CC1(C(=O)NS(=O)(=O)c2ccc(Cl)s2)CCN1C(=O)C1(c2ccccc2)CCCC1 (stereo not given)	-2	4	.	4	-2	.
CCN(CC(=O)Nc1ccc2c(c1)OCCO2)C(=O)/C=C/c1cc(Br)ccc1OC	4	-8	.	-2	2	.
Cc1c2ccncc2cc2c1[nH]c1ccccc12	3	30	-8	-20	55*	.
O=C(Nc1ncccc1Cl)c1cc2ccccc2o1	-3	-1	-9	0	-1	1
Cc1cccc(CN2CCN(C(=O)CCc3nnc(C4CCCCC4)o3)CC2)c1	-3	-1	0	4	-1	3
CN(C)c1ccc(/C=C/c2cc[n+](C)cc2)cc1	2	-16	96*	-70	7	0
CN(C)c1ccccc1-c1cc(NC=O)c2ncc(-c3cccc(C(F)(F)F)c3)n2c1	-157	+	.	-1	-5	.
NC1=NC(=O)/C(=C/c2ccc(-c3ccc(S(N)(=O)=O)cc3)o2)S1	-2	9	6	88*	4	0
O=C(NC1CCCC1)c1ccc2nc[nH]c2c1	-3	-6	-2	-1	-2	3
N#CC1=C(N)OC2=C(C(=O)CC(c3ccco3)C2)C1c1ccc(OCc2c(F)cccc2Cl)cc1 (stereo not given)	2	1	14	13	65*	2
COc1cc(NCCCCCCN)c2ncccc2c1OC	2	62*	-15	-12	29	.
Cc1cc(C)c(C(=O)OCC(=O)Nc2cccc(S(=O)(=O)N3CCCCC3)c2)c(C)c1	1	-7	-5	4	3	0
Cn1c(N2CCN(C(=O)NCc3ccccc3)CC2)nc2ccccc21	-3	1	2	2	-1	0
CCOc1cc(/C=C2\SC(=NC)N(C)C2=O)cc(Cl)c1OC(C)=O	0	-2	5	-24	-2	3
